Test results taken from ChEMBL document CHEMBL5653631, “A Potent and Selective ULK1 Inhibitor Suppresses Autophagy and Sensitizes Cancer Cells to Nutrient Stress” (iScience, 2018).
Values belong to the compound of their own block, whether it stands above or below them.

Columns and labels:
[1] = biological target: T1, Ephrin type-B receptor 2 (Homo sapiens) (UniProt P29323); assay: Inhibition of human recombinant EphB2 at 500 nM in presence of ATP by radiometric assay relative to control
T1 sequence (whole entry): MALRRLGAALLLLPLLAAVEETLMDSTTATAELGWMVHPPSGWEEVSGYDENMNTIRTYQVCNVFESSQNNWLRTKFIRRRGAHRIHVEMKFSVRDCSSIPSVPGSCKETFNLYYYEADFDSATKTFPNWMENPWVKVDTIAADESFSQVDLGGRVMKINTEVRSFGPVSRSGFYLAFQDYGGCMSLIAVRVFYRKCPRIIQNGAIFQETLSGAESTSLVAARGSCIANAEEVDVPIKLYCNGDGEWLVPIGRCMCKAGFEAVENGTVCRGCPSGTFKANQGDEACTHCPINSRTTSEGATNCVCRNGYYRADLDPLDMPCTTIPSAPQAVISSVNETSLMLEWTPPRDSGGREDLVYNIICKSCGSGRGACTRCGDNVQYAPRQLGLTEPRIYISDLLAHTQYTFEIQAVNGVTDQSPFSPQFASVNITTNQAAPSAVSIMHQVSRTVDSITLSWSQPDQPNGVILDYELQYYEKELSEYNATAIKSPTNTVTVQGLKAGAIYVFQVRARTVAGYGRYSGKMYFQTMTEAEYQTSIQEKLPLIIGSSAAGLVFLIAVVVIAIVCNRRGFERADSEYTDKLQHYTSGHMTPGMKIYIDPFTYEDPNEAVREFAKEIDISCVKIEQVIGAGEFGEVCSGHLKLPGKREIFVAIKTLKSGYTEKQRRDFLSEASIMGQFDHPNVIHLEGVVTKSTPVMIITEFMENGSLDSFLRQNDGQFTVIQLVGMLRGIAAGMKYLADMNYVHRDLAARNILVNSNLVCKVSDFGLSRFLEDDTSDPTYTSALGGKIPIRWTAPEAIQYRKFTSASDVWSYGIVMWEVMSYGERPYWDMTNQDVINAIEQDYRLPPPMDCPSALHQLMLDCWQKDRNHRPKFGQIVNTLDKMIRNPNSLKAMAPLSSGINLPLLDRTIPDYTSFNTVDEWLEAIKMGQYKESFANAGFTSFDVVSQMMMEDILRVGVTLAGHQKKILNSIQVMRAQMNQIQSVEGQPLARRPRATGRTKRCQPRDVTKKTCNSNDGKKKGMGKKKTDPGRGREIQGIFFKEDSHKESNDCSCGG

[2] = biological target: T2, Discoidin domain-containing receptor 2 (Homo sapiens) (UniProt Q16832); assay: Inhibition of human recombinant DDR2 at 500 nM in presence of ATP by radiometric assay relative to control
T2 sequence (whole entry): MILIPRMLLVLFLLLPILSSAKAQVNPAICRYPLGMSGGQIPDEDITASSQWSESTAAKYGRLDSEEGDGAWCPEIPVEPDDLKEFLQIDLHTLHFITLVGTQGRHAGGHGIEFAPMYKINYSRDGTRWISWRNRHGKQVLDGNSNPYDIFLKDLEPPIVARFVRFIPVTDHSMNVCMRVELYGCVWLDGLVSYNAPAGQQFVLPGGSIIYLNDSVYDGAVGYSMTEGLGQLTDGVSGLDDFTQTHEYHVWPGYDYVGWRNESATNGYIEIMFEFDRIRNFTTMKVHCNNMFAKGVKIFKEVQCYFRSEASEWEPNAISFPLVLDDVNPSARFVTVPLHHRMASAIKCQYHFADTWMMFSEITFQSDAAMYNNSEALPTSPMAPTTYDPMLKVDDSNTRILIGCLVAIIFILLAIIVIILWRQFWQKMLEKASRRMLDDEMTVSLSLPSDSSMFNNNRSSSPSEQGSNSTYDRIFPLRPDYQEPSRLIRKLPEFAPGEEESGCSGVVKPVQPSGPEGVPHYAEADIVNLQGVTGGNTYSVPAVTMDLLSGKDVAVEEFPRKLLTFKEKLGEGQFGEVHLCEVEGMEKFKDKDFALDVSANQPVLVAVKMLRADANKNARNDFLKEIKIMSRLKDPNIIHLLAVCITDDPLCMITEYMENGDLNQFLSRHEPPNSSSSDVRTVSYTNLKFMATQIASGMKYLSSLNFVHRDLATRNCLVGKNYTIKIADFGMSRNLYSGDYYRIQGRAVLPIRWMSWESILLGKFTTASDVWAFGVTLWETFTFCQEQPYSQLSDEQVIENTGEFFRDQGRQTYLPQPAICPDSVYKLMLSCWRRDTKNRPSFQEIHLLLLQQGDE

[3] = biological target: 5'-AMP-activated protein kinase catalytic subunit alpha-1 (Homo sapiens) (UniProt Q13131); assay: Inhibition of human recombinant AMPKa1 at 500 nM in presence of ATP by radiometric assay relative to control
Summary of the method: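 Panel of 327 recombinant human kinases, each assayed in vitro by radiometric activity assay in duplicate at a single inhibitor concentration per compound, chosen with reference to its ULK1 inhibition. Activity remaining was expressed as percent of vehicle control, and percent inhibition was calculated as 100 minus percent activity remaining.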

[4] = biological target: T3, Dual specificity mitogen-activated protein kinase kinase 6 (Homo sapiens) (UniProt P52564); assay: Inhibition of human recombinant MAP2K6 at 15 nM in presence of ATP by radiometric assay relative to control
T3 sequence (whole entry): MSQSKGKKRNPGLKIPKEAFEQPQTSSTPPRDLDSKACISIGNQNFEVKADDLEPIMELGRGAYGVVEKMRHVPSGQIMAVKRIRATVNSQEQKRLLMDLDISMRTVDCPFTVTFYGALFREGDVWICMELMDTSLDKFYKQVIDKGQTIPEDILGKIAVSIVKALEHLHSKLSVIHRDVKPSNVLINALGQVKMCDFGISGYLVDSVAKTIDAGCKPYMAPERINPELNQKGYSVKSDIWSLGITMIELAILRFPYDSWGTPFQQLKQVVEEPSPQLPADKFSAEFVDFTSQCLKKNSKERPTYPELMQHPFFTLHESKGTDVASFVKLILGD

[5] = biological target: T4, Serine/threonine-protein kinase Sgk2 (Homo sapiens) (UniProt Q9HBY8); assay: Inhibition of human recombinant SGK2 at 15 nM related to control ULK1
T4 sequence (whole entry): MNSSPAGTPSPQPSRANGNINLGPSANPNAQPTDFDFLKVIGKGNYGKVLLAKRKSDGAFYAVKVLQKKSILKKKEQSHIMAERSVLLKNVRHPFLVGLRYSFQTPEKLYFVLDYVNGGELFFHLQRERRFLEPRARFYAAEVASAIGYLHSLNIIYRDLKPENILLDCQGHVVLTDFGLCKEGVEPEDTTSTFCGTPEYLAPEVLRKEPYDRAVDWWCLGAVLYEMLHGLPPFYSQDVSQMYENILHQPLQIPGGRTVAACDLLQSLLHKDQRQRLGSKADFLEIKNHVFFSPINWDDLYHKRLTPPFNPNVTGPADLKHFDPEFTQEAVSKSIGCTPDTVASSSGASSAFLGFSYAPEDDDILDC

[6] = biological target: Protein kinase C eta type (Homo sapiens) (UniProt P24723); assay: Inhibition of human recombinant PKCH at 40 nM in presence of ATP by radiometric assay relative to control
Sequence of Protein kinase C eta type (Homo sapiens) (P24723 whole entry): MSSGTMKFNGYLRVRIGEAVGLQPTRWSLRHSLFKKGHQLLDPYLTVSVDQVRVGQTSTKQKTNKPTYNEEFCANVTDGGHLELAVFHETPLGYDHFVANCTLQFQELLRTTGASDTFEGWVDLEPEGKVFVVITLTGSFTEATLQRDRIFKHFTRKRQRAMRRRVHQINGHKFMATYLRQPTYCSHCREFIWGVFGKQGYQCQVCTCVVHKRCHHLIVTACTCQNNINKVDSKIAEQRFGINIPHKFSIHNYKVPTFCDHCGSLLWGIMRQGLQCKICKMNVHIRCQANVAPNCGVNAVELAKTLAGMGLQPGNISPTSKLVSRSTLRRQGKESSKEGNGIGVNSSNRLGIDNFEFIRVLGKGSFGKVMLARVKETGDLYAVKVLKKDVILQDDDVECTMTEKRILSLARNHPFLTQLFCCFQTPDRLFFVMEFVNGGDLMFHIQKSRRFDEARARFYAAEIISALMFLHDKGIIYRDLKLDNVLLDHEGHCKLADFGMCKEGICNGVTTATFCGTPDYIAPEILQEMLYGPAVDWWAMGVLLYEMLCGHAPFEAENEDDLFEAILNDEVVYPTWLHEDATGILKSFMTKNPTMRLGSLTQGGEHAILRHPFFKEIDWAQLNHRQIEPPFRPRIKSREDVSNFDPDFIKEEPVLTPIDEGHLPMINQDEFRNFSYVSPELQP

Sequence of 5'-AMP-activated protein kinase catalytic subunit alpha-1 (Homo sapiens) (Q13131 whole entry, looked up): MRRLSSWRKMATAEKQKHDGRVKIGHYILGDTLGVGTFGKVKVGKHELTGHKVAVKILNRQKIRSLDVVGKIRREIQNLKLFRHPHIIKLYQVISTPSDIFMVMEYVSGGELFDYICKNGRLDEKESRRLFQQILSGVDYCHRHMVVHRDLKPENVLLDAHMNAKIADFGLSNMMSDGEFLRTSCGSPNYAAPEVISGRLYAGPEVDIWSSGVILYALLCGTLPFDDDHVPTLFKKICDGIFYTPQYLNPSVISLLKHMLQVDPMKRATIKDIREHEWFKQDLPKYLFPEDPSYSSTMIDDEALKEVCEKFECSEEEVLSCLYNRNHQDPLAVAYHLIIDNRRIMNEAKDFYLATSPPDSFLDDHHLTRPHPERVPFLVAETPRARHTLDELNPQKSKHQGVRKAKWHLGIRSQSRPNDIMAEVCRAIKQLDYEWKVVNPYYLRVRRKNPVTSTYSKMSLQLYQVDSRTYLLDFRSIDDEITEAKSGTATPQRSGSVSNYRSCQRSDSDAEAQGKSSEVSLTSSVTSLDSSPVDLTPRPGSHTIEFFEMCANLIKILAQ

inhibition [1]: 15% | inhibition [2]: 0% | inhibition [3]: 51%
SMILES: CNC(=O)c1ccccc1Oc1nc(Nc2cc(OC)c(OC)c(OC)c2)ncc1Br

inhibition [4]: 5% | fold change (FC) [5]: 0
SMILES: CC(C)[C@H](NC(=O)c1cc(-c2cnn3cc(-c4ccc(OCCN5CCCCC5)cc4)cnc23)cs1)C(F)(F)F

inhibition [6]: 0%
SMILES: O=C(N[C@@H](C1CC1)C(F)(F)F)c1cc(-c2cnn3cc(-c4ccc(F)cc4)cnc23)cs1
